Data set [1] has as its system Acinetobacter baumannii. The experiment in a line: Drug uptake in Acinetobacter baumannii ATCC 51393 incubated for 10 mins in dark by fluorescence analysis. It counts as ADME, organism-based. The following applies: in vivo. An outline of the steps: (§1)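 Cells (10^8/ml) held with compound at 0.05-10 μM for 10 min in dark at room temperature. They were then pelleted, washed twice in PBS and lysed in RIPA for 30 min at room temperature. Lysate fluorescence was read at compound-specific wavelengths and converted with per-compound calibration curves. Values were normalized to protein measured by BCA against BSA standards.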

Data set [2] relates to Escherichia coli. The experiment in a line: Antimicrobial activity against Escherichia coli ATCC 53868 assessed as log reduction in bacterial CFU incubated for 10 mins prior to irradiation with 10 J/cm2 of light. It counts as functional. An outline of the steps:
(§2)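 Bacteria grown overnight in BHI broth at 37°C with shaking, refreshed 3 h, adjusted to OD600 0.5 (10^8 CFU/ml), pelleted and resuspended in PBS. Suspensions held with photosensitizer (0.1-100 μM, diluted from 5 mM DMA stock) 10 min in dark at room temperature, then 635-nm light at 10 J/cm2 and 50 mW/cm2. Surviving CFU counted by serial dilution on nutrient agar after 18 h at 37°C; triplicates.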

The test system of data set [3] is Staphylococcus aureus. The data set can be described thus: Antimicrobial activity against Staphylococcus aureus 8325-4 assessed as log reduction in bacterial CFU incubated for 10 mins prior to irradiation with 10 J/cm2 of light. It counts as functional. In short, it runs like this:
as §2

The nature of data set [4]: Induction of reactive oxygen species generation at 5 uM using singlet oxygen sensor green probe by microplate spectrophotometer analysis in presence of 1 J/cm'2 to 15 J/cm'2 of light. Format: physicochemical. An outline of the steps:
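Cell-free assay in PBS: compound at 5 μM final with SOSG probe at 5 μM final, 4 wells per group. 635-nm light given in sequential doses of 1 to 15 J/cm2. Fluorescence read in slow kinetic mode at excitation 505 nm and emission 525 nm.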

The test system of data set [5] is Escherichia coli. The experiment in a line: Drug uptake in Escherichia coli ATCC 53868 incubated for 10 mins in dark by fluorescence analysis. It counts as ADME, organism-based. The following applies: in vivo. In short, it runs like this: as §1
A short description of data set [6]: Octanol-phosphate buffered saline partition coefficient, log P of the compound at 100 uM after 30 mins. It counts as physicochemical. In short, it runs like this:
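Compound (100 μM) in 1.5 mL octanol plus 1.5 mL PBS, stirred overnight at room temperature, then left 30 min for phases to separate. Each phase was read by absorbance at the compound's peak, undiluted and diluted 1:2 and 1:10. Log10 of the octanol/PBS ratio is reported.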

Data set [7] can be described thus: Induction of reactive oxygen species generation at 5 uM using hydroxyphenyl-fluorescein probe by microplate spectrophotometer analysis in presence of 1 J/cm'2 to 15 J/cm'2 of light. It counts as physicochemical. In short, it runs like this: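 Cell-free assay in PBS: compound at 5 μM final with HPF probe at 5 μM final, 4 wells per group. 635-nm light given in sequential doses of 1 to 15 J/cm2. Fluorescence read in slow kinetic mode at excitation 490 nm and emission 515 nm, 2 nm bandpass.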

In data set [8] the test system is Staphylococcus aureus. The data set can be described thus: Drug uptake in Staphylococcus aureus 8325-4 incubated for 10 mins in dark by fluorescence analysis. The following applies: in vivo. It counts as ADME, organism-based. In short, it runs like this: as §1
The subject of data set [9] is Enterococcus faecalis. The experiment in a line: Antimicrobial activity against Enterococcus faecalis ATCC 29212 assessed as log reduction in bacterial CFU incubated for 10 mins prior to irradiation with 10 J/cm2 of light. It counts as functional. In short, it runs like this: as §2
In data set [10] the test system is Acinetobacter baumannii. The data set can be described thus: Antimicrobial activity against Acinetobacter baumannii ATCC 51393 assessed as log reduction in bacterial CFU incubated for 10 mins prior to irradiation with 10 J/cm2 of light. Format: functional. In short, it runs like this: as §2
For data set [11], the system named is Enterococcus faecalis. The data set can be described thus: Drug uptake in Enterococcus faecalis ATCC 29212 incubated for 10 mins in dark by fluorescence analysis. It counts as ADME, organism-based. The following applies: in vivo. An outline of the steps:
as §1

Data set [12] has as its system Enterococcus faecalis. The experiment in a line: Dark toxicity against Enterococcus faecalis ATCC 29212 at 0.1 to 100 uM after 10 mins. Format: organism-based. The following applies: in vivo. In short, it runs like this:
(§3)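 Dark controls: 10^8 CFU/ml in PBS with photosensitizer for 10 min at room temperature, no illumination. Solvent controls contained 2% DMA. Viability read as CFU after serial dilution, plating on nutrient agar and 18 h dark incubation at 37°C; triplicate.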

For data set [13], the system named is Staphylococcus aureus. The data set can be described thus: Dark toxicity against Staphylococcus aureus 8325-4 at 0.1 to 100 uM after 10 mins. It counts as organism-based. The following applies: in vivo. An outline of the steps:
as §3

Data set [14] concerns Acinetobacter baumannii. The experiment in a line: Dark toxicity against Acinetobacter baumannii ATCC 51393 at 0.1 to 100 uM after 10 mins. The following applies: in vivo. It counts as organism-based. An outline of the steps: as §3
In data set [15] the test system is Escherichia coli. The experiment in a line: Dark toxicity against Escherichia coli ATCC 53868 at 0.1 to 100 uM after 10 mins. The following applies: in vivo. Format: organism-based. In short, it runs like this:
as §3

The subject of data set [16] is Acinetobacter baumannii. The data set can be described thus: Dark toxicity against Acinetobacter baumannii ATCC 51393 at 50 uM after 10 mins. It counts as organism-based. To be noted: in vivo. An outline of the steps:
as §3

Data set [17] concerns Enterococcus faecalis. The data set can be described thus: Dark toxicity against Enterococcus faecalis ATCC 29212 at 50 uM after 10 mins. To be noted: in vivo. It counts as organism-based. In short, it runs like this:
as §3

For data set [18], the system named is Staphylococcus aureus. The experiment in a line: Dark toxicity against Staphylococcus aureus 8325-4 at 50 uM after 10 mins. Format: organism-based. To be noted: in vivo. An outline of the steps: as §3
The subject of data set [19] is Escherichia coli. The experiment in a line: Dark toxicity against Escherichia coli ATCC 53868 at 50 uM after 10 mins. Format: organism-based. To be noted: in vivo. In short, it runs like this:
as §3

Active and inactive are the calls of the source. No cut-off for these calls is given here.

For the compound `CCN(CC)c1ccc2nc3c4ccccc4/c(=N\CCNC(=N)N)cc-3sc2c1.Cl.Cl`, the Drug uptake result in the data set on Acinetobacter baumannii [1], in the data set on Escherichia coli [5], in the data set on Staphylococcus aureus [8] and in the data set on Enterococcus faecalis [11] was “Active” in each case. For the same compound, the log10cfu in the data set with Escherichia coli [2], in the data set on Staphylococcus aureus [3], in the data set with Enterococcus faecalis [9] and in the data set with Acinetobacter baumannii [10] was over 5 throughout. Moreover, the Activity entry in [4] is on record as “Active”; in data set [7], “Active”; in the data set with Enterococcus faecalis [12], “Toxic”; in the data set on Staphylococcus aureus [13] it was “Toxic”; in the data set on Acinetobacter baumannii [14] it was “Toxic”. Also, the logP at 0.5 h, 100 µM in [6] came out at 0.49.

On to `CC/N=c1/cc2sc3cc(N(CC)CC)ccc3nc-2c2c(NC(C)=O)cccc12.Cl`, for which the result in the data set on Escherichia coli [2] and in the data set on Acinetobacter baumannii [10] was inactive. Further, the Activity entry in the data set on Escherichia coli [15] is “Toxic”; in data set [4], “Active”; in data set [7], “Active”; in the data set on Acinetobacter baumannii [14], “Toxic”. This compound came in with a logP at 0.5 h, 100 µM in data set [6] of 1.36.

Turning to `CCCS(=O)(=O)N(CC)c1cccc2c3nc4ccc(N(CC)CC)cc4sc-3c/c(=N\CC)c12.Cl`, the Drug uptake result in the data set on Acinetobacter baumannii [1], in the data set with Escherichia coli [5], with Staphylococcus aureus [8] and with Enterococcus faecalis [11] was “Active” in each case. Besides, the result with Escherichia coli [2] and in the data set on Acinetobacter baumannii [10] was inactive. For the same compound, in the data set with Staphylococcus aureus [3], the log10cfu is reported as over 5. Besides, the Activity entry in the data set with Escherichia coli [15] is given as “Toxic”; in data set [4] it was “Active”; in [7], “Active”; with Enterococcus faecalis [12], “Non-toxic”; with Staphylococcus aureus [13], “Non-toxic”; in the data set with Acinetobacter baumannii [14] it was “Non-toxic”. In data set [6], this compound returned a logP at 0.5 h, 100 µM of 2.45.

Regarding `CCCS(=O)(=O)N(CC)c1cccc2/c(=N\CC)cc3sc4cc(N(CC)CC)ccc4nc-3c12.Cl`, the Drug uptake result in the data set with Acinetobacter baumannii [1], with Escherichia coli [5], with Staphylococcus aureus [8] and in the data set on Enterococcus faecalis [11] was “Active” each time. In addition, the outcome with Escherichia coli [2] and with Acinetobacter baumannii [10] was inactive. The log10cfu in the data set with Staphylococcus aureus [3] is on record as 4; with Enterococcus faecalis [9] it was over 5. Moreover, the Activity result in data set [4] was “Active”; in data set [7], “Active”; with Enterococcus faecalis [12] it was “Toxic”; in the data set on Staphylococcus aureus [13], “Toxic”. Besides, the logP at 0.5 h, 100 µM in [6] came to 2.19.

As for `CC/N=c1/cc2sc3cc(N(CC)CC)ccc3nc-2c2c([N+](=O)[O-])cccc12.Cl`, the Drug uptake entry in the data set with Acinetobacter baumannii [1], in the data set with Escherichia coli [5], with Staphylococcus aureus [8] and in the data set on Enterococcus faecalis [11] was “Active” each time. The log10cfu in the data set on Staphylococcus aureus [3] and in the data set on Enterococcus faecalis [9] was 5 each time. In addition, the Activity entry was “Active” in data set [4], “Active” in data set [7], “Toxic” in the data set on Enterococcus faecalis [12] and “Toxic” with Staphylococcus aureus [13]. The compound also showed a logP at 0.5 h, 100 µM in [6] of 2.03.

For `CC/N=c1/cc2sc3cc(N(CC)CC)ccc3nc-2c2ccccc12.Cl`, the Drug uptake result in the data set with Acinetobacter baumannii [1], with Escherichia coli [5], in the data set on Staphylococcus aureus [8] and in the data set on Enterococcus faecalis [11] was “Active” each time. For the same compound, the log10cfu with Escherichia coli [2], in the data set with Staphylococcus aureus [3], with Enterococcus faecalis [9] and in the data set on Acinetobacter baumannii [10] was over 6 throughout. In addition, the Activity entry in [4] was “Active”; in data set [7] it was “Active”; with Acinetobacter baumannii [16], “Toxic”; with Enterococcus faecalis [17], “Toxic”; with Staphylococcus aureus [18], “Non-toxic”; with Escherichia coli [19] it was “Toxic”. In data set [6], this compound yielded a logP at 0.5 h, 100 µM of 2.87.

`CC/N=c1/cc2sc3cc(N(CC)CC)ccc3nc-2c2c(N)cccc12.Cl`: the Drug uptake entry with Acinetobacter baumannii [1], with Escherichia coli [5], with Staphylococcus aureus [8] and with Enterococcus faecalis [11] was “Active” in each case. In addition, the log10cfu in the data set with Staphylococcus aureus [3] was under 3. Also, the result in data set [4] and in data set [7] was Active. In [6], the logP at 0.5 h, 100 µM came out at 1.77.

What is called logP is the decadic logarithm of the partition coefficient of the neutral form, usually between octanol and water.
